What was measured:
Phosphodiesterase 3 = Phosphodiesterase 3 (Homo sapiens, UniProt Q14432+Q13370); assay: In vitro inhibition of cyclic AMP phosphodiesterase from human platelets
[1] = Inhibition of ADP-induced platelet aggregation; format: functional
How it was run: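 ADP-induced platelet aggregation. Read-out is the rate of change in percentage transmission of the primary aggregation phase after 5 min incubation. Each agent tested at five concentrations in triplicate, with experiments repeated at least twice using platelets from different donors. IC50 (μM) determined graphically.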

[2] = molecular target: Phosphodiesterase; PDE3 & PDE4 (Homo sapiens) (UniProt P27815+Q14432+Q08499+Q07343+Q13370+Q08493); assay: In vivo inhibition of cyclic AMP phosphodiesterase from dog heart
How it was run: (§1)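 Cyclic AMP phosphodiesterase prepared from human platelets (IC50, nM) or from rat or dog heart tissue (IC25, nM). Each agent tested at five inhibitor concentrations in triplicate. IC50/IC25 read graphically from the dose-response curve.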

Homo sapiens = organism: Homo sapiens; assay: Ratio of IC50 of inhibition of platelet aggregation to IC50 of inhibition of platelet PDE (Efficacy index); format: functional
How it was run: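 Efficacy index is the IC50 for inhibition of ADP-induced platelet aggregation divided by the IC50 for human platelet PDE inhibition. Both IC50s come from graphical dose-response curves (five concentrations, triplicate).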

[3] = In vivo inhibition of cyclic AMP phosphodiesterase from rat heart; conditions: in the assay text read “In vitro” for “In vivo”
How it was run: as §1

[4] = Canis lupus familiaris; in the assay text read “In vitro” for “In vivo”; target entry is the homologue from another species
[5] = Canis lupus familiaris; target entry is the homologue from another species; in the assay text read “In vitro” for “In vivo”

| SMILES | IC50 (Phosphodiesterase 3) [nM] | IC50 [1] [nM] | IC25 [2, 4] [nM] | Ratio (Homo sapiens) | IC25 [3] [nM] | IC25 [2, 5] [nM] |
| --- | --- | --- | --- | --- | --- | --- |
| C=c1c(=O)[nH]c2n1Cc1cc(OCCCC(=O)N(C)C3CCCCC3)ccc1N=2 | 2.7 | 150 | 45 | 55.5 |  |  |
| CN(C(=O)CCCOc1ccc2c(c1)CN1CC(=O)NC1=N2)c1ccccc1 | 26 | 390 |  | 15 | 350 |  |
| O=C1CN2Cc3cc(OCCCC(=O)N(C4CCCCC4)C4CCCCC4)ccc3N=C2N1 | 1.45 | 420 |  | 300 | 16 |  |
| COC(=O)CN(C(=O)CCCOc1ccc2c(c1)CN1CC(=O)NC1=N2)C1CCCCC1 | 2 | 700 |  | 350 |  | 10 |
| COCCN(C(=O)CCCOc1ccc2c(c1)CN1CC(=O)NC1=N2)C1CCCCC1 | 1.3 | 105 | < 10 | 81 |  |  |
| C[C@H]1C(=O)NC2=Nc3ccc(OCCCC(=O)N(C)C4CCCCC4)cc3CN21 | 26 | 470 |  | 18 |  | 78 |
| O=C1CN2Cc3cc(OCCCC(=O)N(CCN4CCOCC4)C4CCCCC4)ccc3N=C2N1 | 4.1 | 1000 |  | 243 |  | 32 |
| CCN(C(=O)CCCOc1ccc2c(c1)CN1CC(=O)NC1=N2)C1CCCCC1 | 1.5 | 180 |  | 120 |  | 5.2 |
| CN(C(=O)CCCCc1ccc2c(c1)CN1CC(=O)NC1=N2)C1CCCCC1 | 200 | 6600 | 220 | 33 |  |  |
| CN(C(=O)CCCOc1ccc2c(c1)CN1C(=N2)NC(=O)[C@H]1CO)C1CCCCC1 | 18.5 | 6900 |  | 373 |  | 72 |
| O=C1CN2Cc3cc(OCCCC(=O)N(CCCO)C4CCCCC4)ccc3N=C2N1 | 6 | 1700 | 17 | 283 |  |  |
| CN(C)C(=O)CCCOc1ccc2c(c1)CN1CC(=O)NC1=N2 | 1200 | 90000 |  | 75 |  |  |
| O=C1CN2Cc3cc(OCCCC(=O)N4CCCc5ccccc54)ccc3N=C2N1 | 10 | 1050 |  | 105 | 160 |  |
| O=C1CN2Cc3cc(OCCCC(=O)N(Cc4ccccc4)Cc4ccccc4)ccc3N=C2N1 |  |  |  |  | 60 |  |
| O=C1CN2Cc3cc(OCCCc4nnnn4C4CCCCC4)ccc3N=C2N1 | 4.5 | 1000 | 18 | 222 |  |  |
| CN(C(=O)OCCOc1ccc2c(c1)CN1CC(=O)NC1=N2)C1CCCCC1 | 13 | 1500 | 58 | 115 |  |  |
| CN(C(=O)CCCOc1ccc2c(c1)NC1=NC(=O)CN1C2)C1CCCCC1 | 150 | 26000 |  | 173 |  | 64 |
| CN(C(=O)CCCS(=O)(=O)c1ccc2c(c1)CN1CC(=O)NC1=N2)C1CCCCC1 | 3100 | 58000 |  | 19 |  | 6600 |
| O=C1CN2Cc3cc(OCCCC(=O)N4CCOCC4)ccc3N=C2N1 | 1600 | 53000 |  | 33 | 7000 |  |
| O=C1CN2Cc3cc(OCCCC(=O)N4CCCC5CCCCC54)ccc3N=C2N1 (centres undefined) | 13.5 | 880 |  | 65 | 200 |  |
| O=C1CN2Cc3cc(OCCCC(=O)N4CCCC4)ccc3N=C2N1 | 340 | 82000 |  | 241 | 1700 |  |
| CC1c2cc(OCCCC(=O)N(C)C3CCCCC3)ccc2NC2=NC(=O)CN21 (centres undefined) | 5.9 | 130 | 14 | 22 |  |  |
| CN(C(=O)CCCOc1ccc2c(c1)CN1CC(=O)NC1=N2)C1CCCCCCC1 | 2.2 | 190 | 1.6 | 86 |  |  |
| CN(C(=O)CCCOc1ccc2c(c1)CN1C(=N2)NC(=O)C12CC2)C1CCCCC1 | 760 | 50000 | 3700 | 66 |  |  |
| CN(C(=O)CCCOc1ccc2c(c1)CN1C(=O)C(=O)NC1=N2)C1CCCCC1 | 4400 | 150000 | 1700 | 34 |  |  |
| C[C@@H]1C(=O)NC2=Nc3ccc(OCCCC(=O)N(C)C4CCCCC4)cc3CN21 | 5.4 | 360 |  | 66 |  | 27 |

| SMILES | IC50 (Phosphodiesterase 3) [nM] | IC50 [1] [nM] | IC25 [2, 4] [nM] | Ratio (Homo sapiens) | IC25 [3] [nM] | IC25 [2, 5] [nM] |
| --- | --- | --- | --- | --- | --- | --- |
| CC(O)[C@@H]1C(=O)NC2=Nc3ccc(OCCCC(=O)N(C)C4CCCCC4)cc3CN21 (some centres undefined) | 1600 | 54000 | 3700 | 34 |  |  |
| NC(=O)CN(C(=O)CCCOc1ccc2c(c1)CN1CC(=O)NC1=N2)C1CCCCC1 | 11 | 20000 |  | 1818 |  | 100 |
| O=C1CN2Cc3cc(OCCCC(=O)N(C(CO)CO)C4CCCCC4)ccc3N=C2N1 | 12 | 82000 |  | 6833 |  | 26 |
| O=C1CN2Cc3cc(OCCCC(=O)N(CCCCCO)C4CCCCC4)ccc3N=C2N1 | 4.9 | 2700 | 2.3 | 551 |  |  |
| O=C1CN2Cc3cc(OCCCC(=O)OC4CCCCC4)ccc3N=C2N1 | 18 | 3400 | 43 | 168 |  |  |
| CC[C@@H]1C(=O)NC2=Nc3ccc(OCCCC(=O)N(C)C4CCCCC4)cc3CN21 | 370 | 5600 | 620 | 15 |  |  |
| CC[C@H]1C(=O)NC2=Nc3ccc(OCCCC(=O)N(C)C4CCCCC4)cc3CN21 | 580 | 8200 |  | 14 |  | 450 |
| O=C1CN2Cc3cc(OCCCC(=O)NC4CCCCC4)ccc3N=C2N1 | 72 | 10000 | 180 | 139 |  |  |
| CN(C(=O)CCCOc1ccc2c(c1)CN1CC(=O)NC1=N2)C1CCCC1 | 48 | 1450 |  | 30 |  | 25 |
| CN(C(=O)CCCOc1ccc2c(c1)CN1C(=O)CNC1=N2)C1CCCCC1 | 15000 | 120000 | 1600 | 8 |  |  |
| CN(C(=O)CCCSc1ccc2c(c1)CN1CC(=O)NC1=N2)C1CCCCC1 | 140 | 25000 | 260 | 178 |  |  |
| CN(C(=O)CCCOc1ccc2c(c1)CN1CC(=O)NC1=N2)C1CCCCCC1 | 1 | 250 |  | 250 |  | 4.2 |
| CN(C(=O)CCCOc1cccc2c1CN1CC(=O)NC1=N2)C1CCCCC1 | 2000 | 60000 | 1500 | 30 |  |  |
| CC(O)[C@H]1C(=O)NC2=Nc3ccc(OCCCC(=O)N(C)C4CCCCC4)cc3CN21 (some centres undefined) | 1000 | 22000 |  | 22 |  | 1700 |
| CN(C(=O)CCCOc1ccc2c(c1)CN1C(=N2)NC(=O)[C@@H]1CO)C1CCCCC1 | 27.5 | 15500 | 90 | 563 |  |  |
| CN(C(=O)NCCOc1ccc2c(c1)CN1CC(=O)NC1=N2)C1CCCCC1 | 17 | 8600 | 780 | 506 |  |  |
| CC(C)N(C(=O)CCCOc1ccc2c(c1)CN1CC(=O)NC1=N2)C1CCCCC1 | 3.2 | 260 | 15 | 81 |  |  |
| O=C1CN2Cc3cc(OCCCC(=O)N(CCCCO)C4CCCCC4)ccc3N=C2N1 | 6.4 | 4000 |  | 625 |  | 7.2 |
| NC(=O)CCCOc1ccc2c(c1)CN1CC(=O)NC1=N2 | 690 | 47000 |  | 68 |  | 380 |
| CCOC(=O)CCCOc1ccc2c(c1)CN1CC(=O)NC1=N2 | 240 | 1600 |  | 6.7 |  | 440 |
| O=C1CN2Cc3cc(OCCCC(=O)N(CCCCCCO)C4CCCCC4)ccc3N=C2N1 | 3.6 | 4000 |  | 1111 |  | 2 |
| CN(C(=O)CCCOc1ccc2c(c1)CN1CCC(=O)NC1=N2)C1CCCCC1 | 130 | 1900 |  | 14.6 |  | 100 |
| CN(C(=O)CCCOc1ccc2c(c1)CN1C(=N2)NC(=O)C1(C)C)C1CCCCC1 | 470 | 4300 | 2400 | 9 |  |  |
| CN(C(=O)CCCOc1ccc2c(c1)CN1CC(=O)NC1=N2)C1CCC(O)CC1 (centres undefined) | 120 | 25000 |  | 208 |  | 290 |
| O=C1CN2Cc3cc(OCCCC(=O)N(CCn4ccnc4)C4CCCCC4)ccc3N=C2N1 | 5.6 | 3600 | 7 | 642 |  |  |
| CN(C(=O)CCCOc1ccc2c(c1Cl)CN1CC(=O)NC1=N2)C1CCCCC1 | 14 | 1100 |  | 79 |  | 100 |
